The results in this text go back to ChEMBL document CHEMBL1122003, “Preparation and antiinflammatory activity of 2- and 4-pyridones” (J Med Chem, 1982).

“And” between values parts separate entries of the source, which are not always exact repeats. Equal values may be shown once.

Series [1] in a line: (§1) Lethal dose of compound was determined in mice by standard multidimensional observational assay. The note with it: mouse, in vivo. It counts as toxicity, organism-based. In short, it runs like this: (§2)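 Approximate LD50 in mice, estimated from a standard multidimensional observational assay and calculated by the Litchfield–Wilcoxon method.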
Series [2] deals with Rattus norvegicus. As to the kind of experiment: Effective dose of compound that reduce edema by at least 25% in 50% of animals. Type of series: functional. Put shortly: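 Rats, fasted 2 h, water ad libitum; compound given orally in 0.25% methylcellulose, controls vehicle only, at several doses below the 200 mg/kg screen. Carrageenan (1% sterile, 0.05 cm³) injected into left hind foot pad 1 h later. Paw volume measured at 3 h.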

The subject of series [3] is Rattus norvegicus. The series can be described thus: Percent reduction of edema was measured after oral administration at 200 mg/kg using carrageenan-induced pedal edema assay. Type of series: functional. Put shortly:
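Rats fasted 2 h; single oral 200 mg/kg in 0.25% methylcellulose, vehicle controls. Carrageenan (1% sterile, 0.05 cm³) injected into left hind foot pad 1 h after dosing. Paw volume measured at peak swelling, 3 h, by displacement apparatus; edema from differential paw volume, expressed as % reduction vs control.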

The test system of series [4] is Rattus norvegicus. As to the kind of experiment: Effective dose of compound that reduce edema in adrenolectomized rats by at least 25% in 50% of animals. It counts as functional. In short, it runs like this:
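Rats adrenalectomized several days before assay; otherwise as the intact-rat test: fasted 2 h, oral dosing in 0.25% methylcellulose at several doses, carrageenan (1%, 0.05 cm³) into left hind foot pad 1 h later, paw volume at 3 h.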

The species entered for the next series is Mus musculus. The description is as §1. Type of series: toxicity, organism-based. The note with it: in vivo. In short, it runs like this: as §2
Setting [5] is: Rattus norvegicus, read-out: ED50.

As for `Cc1ccccc1NC(=O)c1c(C)n(-c2ccccc2C)c(C)cc1=O`, the LD50 – broadly, the dose at which mortality reaches 50% – in series [1] was found to be 562 mg/kg. Moreover, the results for the ED50 in the series with Rattus norvegicus [2] (setting [5]) and in the series with Rattus norvegicus [4] were 80 mg/kg and 84.8 mg/kg, respectively. For the same compound, the Reduction in the series with Rattus norvegicus [3] (200 mg/kg) was 17% and 49%.

With `COc1ccc(OC)c(NC(=O)c2c(C)n(-c3cc(OC)ccc3OC)c(C)cc2=O)c1`, in series [1], the LD50 stood at 562 mg/kg. Besides, the Reduction with Rattus norvegicus [3] is given as 0%.

Take `COc1ccccc1NC(=O)c1c(C)n(-c2ccccc2OC)c(C)cc1=O`: the LD50 in series [1] amounted to 562 mg/kg; in the series filed under Mus musculus, 300 mg/kg. In addition, the results for the ED50 with Rattus norvegicus [2] (setting [5]) and with Rattus norvegicus [4] were 28 mg/kg and 200 mg/kg, respectively.

As to `Cc1cc(=O)c(C(=O)Nc2ccccc2Cl)c(C)n1-c1ccccc1Cl`, the LD50 (in series [1]; in the series listed under Mus musculus) was 562 mg/kg throughout. Further, the Reduction in the series on Rattus norvegicus [3] (200 mg/kg) was 2% and 8%.

Regarding `O=C(Nc1ccccc1)c1c(-c2ccccc2)n(-c2ccccc2)c(-c2ccccc2)cc1=O`, the LD50 in series [1] came to 562 mg/kg. This compound came in with a Reduction in the series with Rattus norvegicus [3] of 0%.

Regarding `Cc1cc(=O)c(C(=O)Nc2ccc(Cl)cc2)c(C)n1-c1ccc(Cl)cc1`, the Reduction in the series with Rattus norvegicus [3] (200 mg/kg) is 58% and 62%.

In series [1], `Cc1c(Br)c(=O)c(C(=O)Nc2ccccc2)c(C)n1-c1ccccc1` displayed an LD50 of 562 mg/kg. Also, the Reduction in the series with Rattus norvegicus [3] is listed as 23%.

Take `Cc1cccc(C)c1NC(=O)c1c(C)n(-c2c(C)cccc2C)c(C)cc1=O`: the Reduction in the series with Rattus norvegicus [3] (200 mg/kg) was 31% and 26%.

`Cc1cccc(NC(=O)c2c(C)n(-c3cccc(C)c3C)c(C)cc2=O)c1C` yielded an LD50 in series [1] of 562 mg/kg. The same compound registered a Reduction in the series with Rattus norvegicus [3] of 0%.

For `Cc1cc(=O)c(C(=O)Nc2ccccc2)c(C)n1-c1ccccc1`, the 50% lethal dose (LD50) (in series [1]; in the series listed under Mus musculus) was 562 mg/kg in each case. The ED50 (usually the midpoint of the dose-response relation) with Rattus norvegicus [2] was greater than 200 mg/kg; with Rattus norvegicus [2] (setting [5]), 200 mg/kg. Besides, in the series with Rattus norvegicus [3] (200 mg/kg), the Reduction is 25% and 33%.

As for `Cc1cc(C)c(NC(=O)c2c(C)n(-c3c(C)cc(C)cc3C)c(C)cc2=O)c(C)c1`, the Reduction with Rattus norvegicus [3] was found to be 53%.
